These results are taken from ChEMBL document CHEMBL1144424, “Synthesis and biological evaluation of 14-alkoxymorphinans. 22.(1) Influence of the 14-alkoxy group and the substitution in position 5 in 14-alkoxymorphinan-6-ones on in vitro and in vivo activities” (J Med Chem, 2005).

The subject of assay [1] is Mus musculus. Put plainly: Gastrointestinal (GI) motility was assessed by colonic bead expulsion after subcutaneous administration in mice. Format: functional. The following applies: sc.
The nature of assay [2]: Ratio of binding affinities for opioid receptors kappa and mu. The method, boiled down: (§1)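 Ratios of Ki values from competition binding. Rat brain membranes were used with 0.5 nM [3H]DAMGO (mu) or [3H][Ile5,6]deltorphin II (delta), 45 min at 35 °C. Guinea pig brain membranes were used with 1 nM [3H]U69,593 (kappa), 30 min at 30 °C. Nonspecific binding was defined with 10 µM naloxone.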

For assay [3], the system named is Mus musculus. In words: Antinociceptive potencie was assessed after subcutaneous administration of compound by hotplate test (HP) in mice. Format: functional. The method, boiled down: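 Male CD-1 mice (20-25 g), compound in sterile Ringer's solution given sc, 10 animals per dose. Paw licking or jumping on 55 °C hot-plate; pre-drug control latency (non-responders within 3 s excluded), 12 s cutoff.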

For assay [4], the target named is Delta-type opioid receptor (Rattus norvegicus, UniProt P33533). Put plainly: Inhibition of [3H][Ile5,6]deltorphin II binding to opioid receptor delta from rat brain membranes. The assay is classed as cell membranes, Membrane. The method, boiled down: (§2)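 Sprague-Dawley rat brain membranes (0.3-0.5 mg protein) in 50 mM Tris-HCl incubated with 0.5 nM [3H]DAMGO or [3H][Ile5,6]deltorphin II, 45 min at 35 °C. GF/C filtration, ice-cold Tris-HCl washes; nonspecific binding with 10 µM naloxone. Duplicates, 3-4 independent experiments; Ki as mean ± SEM.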

Assay [5] has as its target Kappa-type opioid receptor (Cavia porcellus, UniProt P41144). Put plainly: Inhibition of [3H]U-69593 binding to opioid receptor kappa from guinea pig brain membranes.
Assay [6] in a line: Relative agonistic activity against opioid receptor delta in mouse vas deferens and opioid receptor mu in guinea pig ileum. Format: functional.
Assay [7] is filed under the species Mus musculus. In words: Ratios of colonic bead expulsion to that of antinociceptive potencie by hotplate test in mice. The assay is classed as functional.
In assay [8] the target is Delta-type opioid receptor (Mus musculus, UniProt P32300). Put plainly: In vitro agonistic activity against opioid receptor delta of mouse vas deferens. The assay is classed as functional, tissue-based. In outline: (§3)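 Field stimulation with supramaximal-voltage bipolar rectangular pulses of male guinea-pig ileum myenteric plexus longitudinal muscle and of mouse vas deferens. Inhibition of the electrically evoked twitch; IC50 values as mean ± SEM.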

The target of assay [9] is Mu-type opioid receptor (Rattus norvegicus, UniProt P33535). Put plainly: Inhibition of [3H]DAMGO binding to opioid receptor mu from rat brain membranes. The assay is classed as cell membranes, Membrane. In outline: as §2
For assay [10], the target named is Opioid receptors; mu & delta (Rattus norvegicus) (UniProt P33533+P33535). Put plainly: Ratio of binding affinities for opioid receptors delta and mu. The assay is classed as protein assay. In outline:
as §1

For assay [11], the target named is Mu-type opioid receptor (Cavia porcellus, UniProt P97266). In words: In vitro agonistic activity against opioid receptor mu of guinea pig ileum. The assay is classed as functional, tissue-based. In outline: as §3
Chain of Mu-type opioid receptor (Cavia porcellus, UniProt P97266) (P97266 whole entry): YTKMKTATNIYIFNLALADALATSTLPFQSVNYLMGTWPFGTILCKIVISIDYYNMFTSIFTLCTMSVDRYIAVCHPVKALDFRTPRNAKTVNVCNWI

Chain of Kappa-type opioid receptor (P41144 whole entry): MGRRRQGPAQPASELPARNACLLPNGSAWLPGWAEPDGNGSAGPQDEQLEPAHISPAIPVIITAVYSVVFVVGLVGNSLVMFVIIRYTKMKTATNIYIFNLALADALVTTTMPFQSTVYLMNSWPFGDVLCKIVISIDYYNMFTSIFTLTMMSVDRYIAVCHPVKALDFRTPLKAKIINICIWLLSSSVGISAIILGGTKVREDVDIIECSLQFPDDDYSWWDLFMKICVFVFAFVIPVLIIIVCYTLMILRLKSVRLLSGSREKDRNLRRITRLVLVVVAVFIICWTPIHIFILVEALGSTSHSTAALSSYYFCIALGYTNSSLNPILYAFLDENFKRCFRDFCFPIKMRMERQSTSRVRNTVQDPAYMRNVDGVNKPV
Chain of Delta-type opioid receptor (Mus musculus, UniProt P32300) (P32300 whole entry): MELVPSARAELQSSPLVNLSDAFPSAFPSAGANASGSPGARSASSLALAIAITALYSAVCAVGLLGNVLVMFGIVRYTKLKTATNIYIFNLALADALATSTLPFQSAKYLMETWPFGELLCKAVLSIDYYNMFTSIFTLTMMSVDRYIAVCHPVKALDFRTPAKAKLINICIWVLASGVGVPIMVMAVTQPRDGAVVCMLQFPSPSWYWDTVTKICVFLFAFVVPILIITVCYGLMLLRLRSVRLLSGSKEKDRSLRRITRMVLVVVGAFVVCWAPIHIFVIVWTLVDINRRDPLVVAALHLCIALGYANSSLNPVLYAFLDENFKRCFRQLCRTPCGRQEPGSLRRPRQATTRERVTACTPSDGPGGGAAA
Chain of Mu-type opioid receptor (Rattus norvegicus, UniProt P33535) (P33535 whole entry): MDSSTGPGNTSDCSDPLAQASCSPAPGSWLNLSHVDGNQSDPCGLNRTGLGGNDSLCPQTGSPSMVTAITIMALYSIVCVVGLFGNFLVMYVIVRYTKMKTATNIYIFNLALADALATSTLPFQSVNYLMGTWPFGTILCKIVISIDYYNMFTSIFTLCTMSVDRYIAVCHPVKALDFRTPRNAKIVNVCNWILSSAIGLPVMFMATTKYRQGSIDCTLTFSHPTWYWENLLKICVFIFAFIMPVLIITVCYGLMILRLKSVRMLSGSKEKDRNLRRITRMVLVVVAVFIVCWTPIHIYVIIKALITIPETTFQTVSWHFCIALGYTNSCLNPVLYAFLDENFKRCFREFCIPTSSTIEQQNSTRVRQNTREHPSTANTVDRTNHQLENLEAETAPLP
Chain of Opioid receptors; mu & delta (Rattus norvegicus) (P33533 whole entry, looked up): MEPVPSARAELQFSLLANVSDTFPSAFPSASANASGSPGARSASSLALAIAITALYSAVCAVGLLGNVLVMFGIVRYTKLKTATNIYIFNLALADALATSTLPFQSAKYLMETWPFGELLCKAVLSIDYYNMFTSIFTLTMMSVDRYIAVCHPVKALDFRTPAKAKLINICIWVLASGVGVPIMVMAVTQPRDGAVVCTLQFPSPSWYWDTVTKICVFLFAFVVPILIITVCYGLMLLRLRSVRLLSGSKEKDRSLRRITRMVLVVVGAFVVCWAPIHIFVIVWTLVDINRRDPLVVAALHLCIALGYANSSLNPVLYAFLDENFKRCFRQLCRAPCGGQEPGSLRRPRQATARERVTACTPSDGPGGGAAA
Chain of Opioid receptors; mu & delta (Rattus norvegicus) (P33535 whole entry, looked up): as the sequence (P33535 whole entry) above
Chain of Delta-type opioid receptor (Rattus norvegicus, UniProt P33533) (P33533 whole entry): as the sequence (P33533 whole entry, looked up) above

In the case of `CN1CC[C@]23c4c5ccc(O)c4O[C@H]2C(=O)CC[C@@]3(OCc2c(Cl)cccc2Cl)[C@H]1C5`, the ED50 (as a rule, the midpoint of the dose-response relation) in the assay with Mus musculus [1] amounted to 2.49 µmol/kg. The figures for the Selectivity in [2] and in assay [10] were 3.2 and 15, respectively. The compound further gave an AD50 in the assay on Mus musculus [3] of 1640 nmol/kg. The Ki (in general, a measure of affinity in units of concentration, obtained from inhibition or displacement) amounted to 152 nM in [4], 33.2 nM in assay [5] and 10.3 nM at Mu-type opioid receptor [9]. Besides, the Ratio in [6] was found to be 0.2; in the assay listed under Mus musculus [7], 1.5. The IC50 (in general, the concentration needed to halve the response being measured) in [8] is 209 nM; at Mu-type opioid receptor [11] it was 1000 nM.
In turn, `CN1CC[C@]23c4c5ccc(O)c4O[C@H]2[C@@H](O)C=C[C@H]3[C@H]1C5` [MORPHINE] showed an ED50 in the assay on Mus musculus [1] of 7.62 µmol/kg. The same compound had an AD50 with Mus musculus [3] of 6690 nmol/kg.
`CN1CC[C@]23c4c5ccc(O)c4O[C@H]2C(=O)CC[C@@]3(OCc2cccc3ccccc23)[C@H]1C5`: in the assay on Mus musculus [1], the ED50 is 0.0118 µmol/kg. The Selectivity turned out to be 5.1 in assay [2] and 16 in assay [10]. For the same compound, the AD50 in the assay on Mus musculus [3] amounted to 14.4 nmol/kg. Moreover, the values for the Ki (in assay [4]; in assay [5]; on Mu-type opioid receptor [9]) were 2.92 nM, 0.92 nM and 0.18 nM, respectively. Moreover, the results for the Ratio (in assay [6]; in the assay listed under Mus musculus [7]) were 0.9 and 0.8, respectively. Further, the figures for the IC50 (in [8]; at Mu-type opioid receptor [11]) were 0.8 nM and 0.9 nM, respectively.
Take `CN1CC[C@]23c4c5ccc(O)c4O[C@H]2C(=O)CC[C@@]3(OCc2ccccc2)[C@H]1C5`: it took a dose of 0.027 µmol/kg to reach the 50% effect level with Mus musculus [1] (ED50). In addition, the Selectivity in assay [2] amounted to 10; in [10] it was 18. Further, the AD50 in the assay on Mus musculus [3] came to 9.6 nmol/kg. The Ki worked out at 2.14 nM in assay [4], 1.18 nM in assay [5] and 0.12 nM at Mu-type opioid receptor [9]. For the same compound, the figures for the Ratio (in assay [6]; in the assay listed under Mus musculus [7]) were 1.7 and 2.8, respectively. Besides, the IC50 in [8] was 1.5 nM; at Mu-type opioid receptor [11] it was 0.9 nM.
In the case of `CO[C@@]12CCC(=O)[C@]3(C)Oc4c(O)ccc5c4[C@@]31CCN(C)[C@@H]2C5`, the results for the Selectivity in [2] and in assay [10] were 168 and 89, respectively. The compound further returned an AD50 in the assay with Mus musculus [3] of 280 nmol/kg. Further, the Ki stood at 13.3 nM in assay [4], 25.2 nM in assay [5] and 0.15 nM on Mu-type opioid receptor [9]. The Ratio in assay [6] stood at 4. The values for the IC50 (in assay [8]; on Mu-type opioid receptor [11]) were 24.4 nM and 6.1 nM, respectively.
In the assay on Mus musculus [1], `CO[C@@]12CCC(=O)[C@@H]3Oc4c(O)ccc5c4[C@@]31CCN(C)[C@@H]2C5` showed an ED50 of 0.022 µmol/kg. Besides, in the assay with Mus musculus [3], the AD50 came out at 53 nmol/kg. Also, the Ki in assay [4] worked out at 4.8 nM. Moreover, the IC50 worked out at 30.5 nM in assay [8] and 2 nM at Mu-type opioid receptor [11].
Consider `CCO[C@@]12CCC(=O)[C@]3(C)Oc4c(O)ccc5c4[C@@]31CCN(CCc1ccccc1)[C@@H]2C5`, for which the ED50 in the assay with Mus musculus [1] came out at 0.121 µmol/kg. In addition, the Selectivity in assay [2] was 520; in [10] it was 20. Also, the AD50 in the assay on Mus musculus [3] is recorded as 109 nmol/kg. The Ki in [4] stood at 3.14 nM; in assay [5] it was 83.2 nM; at Mu-type opioid receptor [9] it was 0.16 nM. The Ratio in assay [6] is 5.1; in the assay listed under Mus musculus [7], 1.1. The figures for the IC50 (in assay [8]; on Mu-type opioid receptor [11]) were 9.7 nM and 1.9 nM, respectively.
Regarding `C=CCO[C@@]12CCC(=O)[C@@H]3Oc4c(O)ccc5c4[C@@]31CCN(C)[C@@H]2C5`, the ED50 in the assay with Mus musculus [1] was found to be 0.037 µmol/kg. In addition, the Selectivity in assay [2] is 55; in assay [10] it was 59. For the same compound, in the assay on Mus musculus [3], the AD50 is 35 nmol/kg. Also, the Ki in [4] was 36 nM; in assay [5], 33.8 nM; at Mu-type opioid receptor [9], 0.61 nM. Also, the results for the Ratio (in assay [6]; in the assay filed under Mus musculus [7]) were 3.6 and 1.1, respectively. Further, the IC50 in [8] turned out to be 63 nM; at Mu-type opioid receptor [11], 17.6 nM.
For `CN1CC[C@]23c4c5ccc(O)c4O[C@@]2(C)C(=O)CC[C@@]3(OCc2ccccc2)[C@H]1C5`, in the assay on Mus musculus [1], the 50% effect level (ED50) was put at a dose of 0.074 µmol/kg. Also, the Selectivity in [2] stood at 14; in assay [10] it was 20. Moreover, the AD50 in the assay with Mus musculus [3] is 65 nmol/kg. Further, the Ki in assay [4] was 3.67 nM; in assay [5] it was 2.46 nM; on Mu-type opioid receptor [9] it was 0.18 nM. For the same compound, the results for the Ratio (in assay [6]; in the assay listed under Mus musculus [7]) were 4.6 and 1.1, respectively. Moreover, the values for the IC50 (in [8]; at Mu-type opioid receptor [11]) were 2.3 nM and 0.5 nM, respectively.
